Reference: ChEMBL document CHEMBL3098013, “Novel pyrazole integrated 1,3,4-oxadiazoles: synthesis, characterization and antimicrobial evaluation” (2014)
Converted amounts (≈) assume the structure as drawn.

How the values were obtained:
Format in all cases: functional
Staphylococcus aureus [1] = assay: Antimicrobial activity against Staphylococcus aureus MTCC 96 after 24 hrs by microdilution method; details: MTCC 96, 24 h
Outline: (§1)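 The minimal inhibitory concentration was determined by dilution, alongside minimal bactericidal concentration for bacterial strains and minimal fungicidal concentration for fungal strains. Tests were run in six replicates, and the value is the mean of at least three determinations.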

Fusarium oxysporum [2] = assay: Antimicrobial activity against Fusarium oxysporum MTCC 284 after 48 hrs by microdilution method; outline: as §1
Fusarium verticillioides [3] = assay: Antimicrobial activity against Fusarium moniliforme MTCC 156 at 100 ug/ml after 48 hrs by disc diffusion method; details: for zone of inhibition at 100 µg/mL: MTCC 156, 48 h, read-out: DIZ
Outline: (§2)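 Agar diffusion read-out is the diameter of the inhibition zone in mm. Each test was run in six replicates and reported as mean ± standard deviation, taken from at least three determinations.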

Bacillus cereus [4] = assay: Antimicrobial activity against Bacillus cereus MTCC 8372 after 24 hrs by microdilution method; details: MTCC 8372, 24 h; outline: as §1
Aspergillus flavus [5] = assay: Antimicrobial activity against Aspergillus flavus MTCC 873 at 50 ug/ml after 48 hrs by disc diffusion method; details: for zone of inhibition at 50 µg/mL: MTCC 873, 48 h, read-out: DIZ; outline: as §2
Fusarium verticillioides [6] = assay: Antimicrobial activity against Fusarium moniliforme MTCC 156 at 50 ug/ml after 48 hrs by disc diffusion method; details: for zone of inhibition at 50 µg/mL: MTCC 156, 48 h, read-out: DIZ; outline: as §2
Fusarium verticillioides [7] = assay: Antimicrobial activity against Fusarium moniliforme MTCC 156 after 48 hrs by microdilution method; outline: as §1
Aspergillus niger [8] = assay: Antimicrobial activity against Aspergillus niger MTCC 281 after 48 hrs by microdilution method; outline: as §1
Escherichia coli [9] = assay: Antimicrobial activity against Escherichia coli MTCC 724 at 50 ug/ml after 24 hrs by disc diffusion method; details: MTCC 724, 24 h, read-out: DIZ; outline: as §2
Bacillus cereus [10] = assay: Antimicrobial activity against Bacillus cereus MTCC 8372 at 50 ug/ml after 24 hrs by disc diffusion method; details: MTCC 8372, 24 h, read-out: DIZ; outline: as §2
Aspergillus niger [11] = assay: Antimicrobial activity against Aspergillus niger MTCC 281 at 100 ug/ml after 48 hrs by disc diffusion method; details: for zone of inhibition at 100 µg/mL: MTCC 281, 48 h, read-out: DIZ; outline: as §2
Aspergillus niger [12] = assay: Antimicrobial activity against Aspergillus niger MTCC 281 at 50 ug/ml after 48 hrs by disc diffusion method; details: for zone of inhibition at 50 µg/mL: MTCC 281, 48 h, read-out: DIZ; outline: as §2
Staphylococcus aureus [13] = assay: Antimicrobial activity against Staphylococcus aureus MTCC 96 at 100 ug/ml after 24 hrs by disc diffusion method; details: MTCC 96, 24 h, read-out: DIZ; outline: as §2
Aspergillus flavus [14] = assay: Antimicrobial activity against Aspergillus flavus MTCC 873 after 48 hrs by microdilution method; outline: as §1
Bacillus cereus [15] = assay: Antimicrobial activity against Bacillus cereus MTCC 8372 at 100 ug/ml after 24 hrs by disc diffusion method; details: MTCC 8372, 24 h, read-out: DIZ; outline: as §2
Klebsiella pneumoniae [16] = assay: Antimicrobial activity against Klebsiella pneumoniae MTCC 3384 at 50 ug/ml after 24 hrs by disc diffusion method; details: MTCC 3384, 24 h, read-out: DIZ; outline: as §2
Staphylococcus aureus [17] = assay: Antimicrobial activity against Staphylococcus aureus MTCC 96 at 50 ug/ml after 24 hrs by disc diffusion method; details: MTCC 96, 24 h, read-out: DIZ; outline: as §2
Klebsiella pneumoniae [18] = assay: Antimicrobial activity against Klebsiella pneumoniae MTCC 3384 after 24 hrs by microdilution method; details: MTCC 3384, 24 h; outline: as §1
Escherichia coli [19] = assay: Antimicrobial activity against Escherichia coli MTCC 724 at 100 ug/ml after 24 hrs by disc diffusion method; details: MTCC 724, 24 h, read-out: DIZ; outline: as §2
Fusarium oxysporum [20] = assay: Antimicrobial activity against Fusarium oxysporum MTCC 284 at 100 ug/ml after 48 hrs by disc diffusion method; details: for zone of inhibition at 100 µg/mL: MTCC 284, 48 h, read-out: DIZ; outline: as §2
Aspergillus flavus [21] = assay: Antimicrobial activity against Aspergillus flavus MTCC 873 at 100 ug/ml after 48 hrs by disc diffusion method; details: for zone of inhibition at 100 µg/mL: MTCC 873, 48 h, read-out: DIZ; outline: as §2
Klebsiella pneumoniae [22] = assay: Antimicrobial activity against Klebsiella pneumoniae MTCC 3384 at 100 ug/ml after 24 hrs by disc diffusion method; details: MTCC 3384, 24 h, read-out: DIZ; outline: as §2
Escherichia coli [23] = assay: Antimicrobial activity against Escherichia coli MTCC 724 after 24 hrs by microdilution method; details: MTCC 724, 24 h; outline: as §1
Fusarium oxysporum [24] = assay: Antimicrobial activity against Fusarium oxysporum MTCC 284 at 50 ug/ml after 48 hrs by disc diffusion method; details: for zone of inhibition at 50 µg/mL: MTCC 284, 48 h, read-out: DIZ; outline: as §2

Compound	MBC (Staphylococcus aureus [1]) [µg/mL]	MIC (Staphylococcus aureus [1]) [µg/mL]	MFC (Fusarium oxysporum [2]; MTCC 284, 48 h) [µg/mL]	MIC (Fusarium oxysporum [2]; MTCC 284, 48 h) [µg/mL]	zone of inhibition at 100 µg/mL (Fusarium verticillioides [3]) [mm]	MBC (Bacillus cereus [4]) [µg/mL]	MIC (Bacillus cereus [4]) [µg/mL]	zone of inhibition at 50 µg/mL (Aspergillus flavus [5]) [mm]	zone of inhibition at 50 µg/mL (Fusarium verticillioides [6]) [mm]	MFC (Fusarium verticillioides [7]; MTCC 156, 48 h) [µg/mL]	MIC (Fusarium verticillioides [7]; MTCC 156, 48 h) [µg/mL]	MFC (Aspergillus niger [8]; MTCC 281, 48 h) [µg/mL]	MIC (Aspergillus niger [8]; MTCC 281, 48 h) [µg/mL]	zone of inhibition at 50 µg/mL (Escherichia coli [9]) [mm]	zone of inhibition at 50 µg/mL (Bacillus cereus [10]) [mm]	zone of inhibition at 100 µg/mL (Aspergillus niger [11]) [mm]	zone of inhibition at 50 µg/mL (Aspergillus niger [12]) [mm]	zone of inhibition at 100 µg/mL (Staphylococcus aureus [13]) [mm]	MFC (Aspergillus flavus [14]; MTCC 873, 48 h) [µg/mL]	MIC (Aspergillus flavus [14]; MTCC 873, 48 h) [µg/mL]	other results
Cc1c(-c2nnc(-c3ccc(Cl)cc3)o2)c(-c2ccc(Cl)cc2)nn1-c1ccccc1	250 (≈ 559 µM)	40 (≈ 89.4 µM)	215 (≈ 481 µM)	30 (≈ 67.1 µM)	19	260 (≈ 581 µM)	40 (≈ 89.4 µM)	14	10	215 (≈ 481 µM)	25 (≈ 55.9 µM)	220 (≈ 492 µM)	30 (≈ 67.1 µM)	10	6	26	14	12	210 (≈ 469 µM)	25 (≈ 55.9 µM)	zone of inhibition at 100 µg/mL (Bacillus cereus [15]): 10 mm; zone of inhibition at 50 µg/mL (Klebsiella pneumoniae [16]): 8 mm; zone of inhibition at 50 µg/mL (Staphylococcus aureus [17]): 6 mm; MBC (Klebsiella pneumoniae [18]): 250 µg/mL (≈ 559 µM); MIC (Klebsiella pneumoniae [18]): 50 µg/mL (≈ 112 µM); zone of inhibition at 100 µg/mL (Escherichia coli [19]): 16 mm; zone of inhibition at 100 µg/mL (Fusarium oxysporum [20]): 28 mm; zone of inhibition at 100 µg/mL (Aspergillus flavus [21]): 18 mm; zone of inhibition at 100 µg/mL (Klebsiella pneumoniae [22]): 11 mm; MBC (Escherichia coli [23]): 245 µg/mL (≈ 548 µM); MIC (Escherichia coli [23]): 45 µg/mL (≈ 101 µM); zone of inhibition at 50 µg/mL (Fusarium oxysporum [24]): 15 mm
NYSTATIN	–	–	–	–	–	–	–	–	–	–	–	–	–	–	–	–	–	–	–	–	MFC (Fusarium oxysporum [2]): 100 µg/mL; MIC (Fusarium oxysporum [2]): 15 µg/mL; inhibition zone (IZ) (Fusarium verticillioides [3]): 28 mm; inhibition zone (IZ) (Aspergillus flavus [5]): 16 mm; inhibition zone (IZ) (Fusarium verticillioides [6]): 12 mm; MFC (Fusarium verticillioides [7]): 100 µg/mL; MIC (Fusarium verticillioides [7]): 12 µg/mL; MFC (Aspergillus niger [8]): 100 µg/mL; MIC (Aspergillus niger [8]): 10 µg/mL; inhibition zone (IZ) (Aspergillus niger [11]): 25 mm; inhibition zone (IZ) (Aspergillus niger [12]): 10 mm; MFC (Aspergillus flavus [14]): 100 µg/mL; MIC (Aspergillus flavus [14]): 8 µg/mL; inhibition zone (IZ) (Fusarium oxysporum [20]): 30 mm; inhibition zone (IZ) (Aspergillus flavus [21]): 20 mm; inhibition zone (IZ) (Fusarium oxysporum [24]): 16 mm
Cc1c(C(=O)NNC(=O)c2ccccc2)c(-c2ccccc2)nn1-c1ccccc1	200 (≈ 504 µM)	25 (≈ 63.1 µM)	260 (≈ 656 µM)	40 (≈ 101 µM)	9	180 (≈ 454 µM)	25 (≈ 63.1 µM)	10	6	260 (≈ 656 µM)	50 (≈ 126 µM)	215 (≈ 542 µM)	30 (≈ 75.7 µM)	13	8	14	8	18	275 (≈ 694 µM)	50 (≈ 126 µM)	zone of inhibition at 100 µg/mL (Bacillus cereus [15]): 16 mm; zone of inhibition at 50 µg/mL (Klebsiella pneumoniae [16]): 8 mm; zone of inhibition at 50 µg/mL (Staphylococcus aureus [17]): 6 mm; MBC (Klebsiella pneumoniae [18]): 200 µg/mL (≈ 504 µM); MIC (Klebsiella pneumoniae [18]): 25 µg/mL (≈ 63.1 µM); zone of inhibition at 100 µg/mL (Escherichia coli [19]): 18 mm; zone of inhibition at 100 µg/mL (Fusarium oxysporum [20]): 10 mm; zone of inhibition at 100 µg/mL (Aspergillus flavus [21]): 12 mm; zone of inhibition at 100 µg/mL (Klebsiella pneumoniae [22]): 14 mm; MBC (Escherichia coli [23]): 190 µg/mL (≈ 479 µM); MIC (Escherichia coli [23]): 25 µg/mL (≈ 63.1 µM); zone of inhibition at 50 µg/mL (Fusarium oxysporum [24]): 8 mm
Cc1c(-c2nnc(-c3ccc([N+](=O)[O-])cc3)o2)c(-c2ccc([N+](=O)[O-])cc2)nn1-c1ccccc1	155 (≈ 331 µM)	20 (≈ 42.7 µM)	280 (≈ 598 µM)	50 (≈ 107 µM)	18	160 (≈ 342 µM)	20 (≈ 42.7 µM)	8	8	290 (≈ 619 µM)	55 (≈ 117 µM)	275 (≈ 587 µM)	45 (≈ 96.1 µM)	12	14	14	6	20	275 (≈ 587 µM)	40 (≈ 85.4 µM)	zone of inhibition at 100 µg/mL (Bacillus cereus [15]): 22 mm; zone of inhibition at 50 µg/mL (Klebsiella pneumoniae [16]): 8 mm; zone of inhibition at 50 µg/mL (Staphylococcus aureus [17]): 12 mm; MBC (Klebsiella pneumoniae [18]): 170 µg/mL (≈ 363 µM); MIC (Klebsiella pneumoniae [18]): 25 µg/mL (≈ 53.4 µM); zone of inhibition at 100 µg/mL (Escherichia coli [19]): 22 mm; zone of inhibition at 100 µg/mL (Fusarium oxysporum [20]): 16 mm; zone of inhibition at 100 µg/mL (Aspergillus flavus [21]): 11 mm; zone of inhibition at 100 µg/mL (Klebsiella pneumoniae [22]): 16 mm; MBC (Escherichia coli [23]): 175 µg/mL (≈ 374 µM); MIC (Escherichia coli [23]): 25 µg/mL (≈ 53.4 µM); zone of inhibition at 50 µg/mL (Fusarium oxysporum [24]): 8 mm
